Only some compounds are listed: those with a hit (about 1.8% of all), similar ones and a draw of the others.
DDE Tn7 FP inh – inhibitors of Tn7 peptide binding to fibrin DD(E), primary screen, biochemical, fluorescence polarization, human fibrin, Tn7 probe; Fibrinogen beta chain (Homo sapiens), P02675; FP displacement of FITC-Tn7 peptide from fibrin DD(E); 0% = median of compound wells per plate; inhibition, % at 8.3 µM; actives 0.13% (n = 370,000); AID 720508, 2013;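 active means inhibition above the mean of compounds falling within the control limits plus 3 SD of them, cut at about 14% in these data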;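 further: 0% = plate median of compound wells and 100% = 10 µM Aha-Tn7 peptide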
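Measure: % inhibition scaled between sample-field median and high-control FP; Test system: human fibrin DD(E); Quantity: 2 µM final DD(E) protein; Doses: one dose, 8.3 µM nominal; Schedule: compound with protein 10 min, then 3 h after probe, room temperature; Detection: fluorescence polarization; Medium: Tris buffer with calcium and detergent, pH 7.8.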
SIAE primary – human SIAE inhibitors, primary screen, biochemical, fluorescence polarization, FP-Rh probe, 1536-well HTS. SIAE FP-Rh probe binding. inhibition, % at 9.66 µM. Sialate O-acetylesterase (Homo sapiens), Q9HAT2. actives 0.69% (n = 370,000). AID 1053197, 2014;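 active means inhibition above a cutoff: mean of compounds within the control limits plus 3 SD of those, cut at about 17% in these data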;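 further: 0% = plate median of compound wells and 100% = probe without SIAE protein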
ABHD4 inh – ABHD4 inhibitors, primary screen, biochemical, fluorescence polarization, mouse. purified mABHD4, FP-Rh probe fluorescence polarization. actives 0.54% (n = 370,000). (Lyso)-N-acylphosphatidylethanolamine lipase (Mus musculus), Q8VD66. inhibition, % at 8.92 µM;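 active means inhibition exceeding the mean over every tested compound plus 3 SD, cut at about 30% in these data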;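 further: 0% = plate median of compound wells and 100% = S159A mutant with DMSO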
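Assay system: wild-type mouse ABHD4 protein; compound: single nominal dose of 8.92 µM, 0.89% DMSO final; schedule: 45 min + 60 min at 25 °C; measured by: FP readout, ex 525 nm / em 598 nm; evaluation: % inhibition of FP-Rh probe binding versus controls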
HTRA1 inhibitor – HTRA1 serine protease inhibitors, primary screen, biochemical, fluorescence polarization, HTS | recombinant HTRA1, FP-rhodamine activity-based probe | actives 0.5% (n = 340,000) | Q92743 | inhibition, % at 5.96 µM | AID 504803, 2011; in the data active means inhibition above about 36%;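 further: 0% = enzyme with DMSO and 100% = wells lacking enzyme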
Target sequence (Q92743 whole entry, looked up): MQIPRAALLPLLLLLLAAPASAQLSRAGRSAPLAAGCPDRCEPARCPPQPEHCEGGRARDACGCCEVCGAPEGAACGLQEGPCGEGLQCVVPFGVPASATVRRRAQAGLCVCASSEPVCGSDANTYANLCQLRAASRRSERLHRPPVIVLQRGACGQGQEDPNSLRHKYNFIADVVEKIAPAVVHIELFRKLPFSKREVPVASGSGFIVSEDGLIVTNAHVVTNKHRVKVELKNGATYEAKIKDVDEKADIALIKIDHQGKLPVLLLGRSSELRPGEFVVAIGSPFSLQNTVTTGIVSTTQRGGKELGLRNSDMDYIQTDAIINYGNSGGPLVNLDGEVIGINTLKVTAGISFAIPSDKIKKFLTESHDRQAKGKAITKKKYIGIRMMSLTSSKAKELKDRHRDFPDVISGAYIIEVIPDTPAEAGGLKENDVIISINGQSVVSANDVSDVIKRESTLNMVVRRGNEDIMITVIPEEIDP
TCR CD3 inh – inhibitors of human TCR-CD3 interaction, primary screen, biochemical, fluorescence, TAMRA-labeled TCR probe | T-cell receptor (TCR) | inhibition, % at 9.4 µM | actives 0.37% (n = 360,000) | AID 651800, 2012; in the data active means inhibition above about 19%;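 further: recombinant mutant TCR 2C K166C tagged with TAMRA read by polarization; 0% = receptor in buffer alone and 100% = receptor with positive control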
Tn6 DDE FP – inhibitors of Tn6 peptide binding to fibrin DD(E), primary screen, biochemical, fluorescence polarization, human fibrin, Tn6 probe | Fibrin DD(E) TRITC-Tn6 fluorescence polarization displacement | inhibition, % at 8.3 µM | Fibrinogen beta chain (Homo sapiens), P02675 | actives 0.21% (n = 370,000) | AID 720509, 2013;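 active means inhibition above a per-campaign cutoff: mean of compounds within control limits plus 3 SD, cut at about 15% in these data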;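 further: 0% = median of all compound wells on the plate and 100% = blocking peptide control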
DDE Tn6 FP ctr – DD(E)-Tn6 binding inhibition, counter-screen; AID 720621; shares compounds with Tn6 DDE FP; actives 2% (n = 680); Fibrin DD(E), TRITC-Tn6 fluorescence polarization displacement; 0% = median of compound wells, not DMSO; inhibition, % at 8.3 µM;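 active means inhibition above the mean of test compounds lying between the control limits plus 3 SD of those, cut at about 14% in these data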;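 further: 0% = median of compound wells and 100% = wells with Aha-Tn7 blocking peptide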
Tn6 DDE conf – inhibitors of Tn6 peptide binding to fibrin DD(E), confirmation, biochemical, fluorescence polarization, human fibrin, Tn6 probe | inhibition, % at 8.3 µM | shares compounds with Tn6 DDE FP | actives 10% (n = 680) | FP displacement of TRITC-Tn6 peptide from DD(E); 0% = per-plate median of test wells;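 active means inhibition above the mean of compounds lying within the control limits plus 3 SD, cut at about 16% in these data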;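 further: 100% = high control wells holding a competing inhibitor peptide at 10 µM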
ABHD4 confirm – ABHD4 inhibitors, retest, confirmation, biochemical, fluorescence polarization, mouse | shares compounds with ABHD4 inh | purified mABHD4, FP-Rh probe fluorescence polarization | inhibition, % at 8.92 µM | actives 55% (n = 1,800);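 active means mean inhibition across replicates above the hit cutoff set in the primary screen, cut at about 30% in these data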;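 further: 0% = wild-type ABHD4 with DMSO and 100% = catalytically dead S159A mutant with DMSO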
SIAE inh conf – human SIAE inhibitors, retest, confirmation, biochemical, fluorescence polarization, FP-Rh probe, triplicate; shares compounds with SIAE primary; SIAE FP-Rh activity-based probe; actives 13% (n = 2,300); inhibition, % at 9.66 µM;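 active means mean inhibition of the replicates above the hit cutoff set in the primary screen, cut at about 17% in these data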;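 further: 0% = SIAE with DMSO and probe and 100% = probe without SIAE; inhibitors lower polarization as more probe stays unbound to SIAE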
Starred values were filed as active, the others as inactive; nt = not tested or not shown.

SMILES	DDE Tn7 FP inh	SIAE primary	ABHD4 inh	HTRA1 inhibitor	TCR CD3 inh	Tn6 DDE FP	ABHD4 confirm	others
O=C(c1cccc(F)c1F)N1CCCC(c2nc(-c3cccs3)no2)C1 (configuration not stated)	5	1	-2	nt	nt	5	nt
Cc1cc(C(=O)O)c2ccccc2n1	-1	1	2	-6	6	-3	nt
O=C(NCCc1ccc(Cl)cc1)c1ccc2c(=O)[nH]c3c(C(=O)NCC4CCCO4)sc(=S)n3c2c1 (configuration not stated)	0	7	36*	nt	1	0	33*
NNc1nc2sc3c(c2c(=O)[nH]1)CCc1ccccc1-3	-8	13	58*	23	8	-8	12
Cc1cccc(S(=O)Cc2ccc(C(=O)NC3CCN(Cc4ccccc4)CC3)o2)c1 (configuration not stated)	1	-1	-3	0	-2	0	nt
COc1ccc2c(c1)c1ccc3c(c1n2C)C(=O)C=CC3=O	6	-23	67*	23	7	-16	68*
C=CCn1c(O)c(C2=c3ccccc3=NC2=O)sc1=Nc1ccc(O)cc1	0	21*	35*	10	7	1	73*	SIAE inh conf=12
Cn1c(=O)c2[nH]c(SCC(=O)N3CCN(c4cccc(C(F)(F)F)c4)CC3)nc2n(C)c1=O	5	2	1	nt	nt	13	nt
Cc1ccc(C2CC(=O)Oc3cc(O)ccc32)cc1 (configuration not stated)	7	19*	55*	30	10	34*	44*	DDE Tn6 FP ctr=-4;Tn6 DDE conf=8;SIAE inh conf=11
CCCOc1ccc2c(c1)C(=NN=C(N)N)c1cc(OCCC)ccc1-2	-4	18*	38*	14	6	1	51*	SIAE inh conf=16
O=C(NCCCN1CCOCC1)c1sc2cc(F)ccc2c1Cl	-3	1	3	-3	6	0	nt
O=C(NNC(=S)Nc1ccccc1)Nc1ccccc1	0	5	4	3	-5	-9	nt
Cc1ccc(-c2csc(NS(=O)(=O)c3cccc(F)c3)n2)o1	-2	-12	30*	15	6	-7	26
CC(C)C1OC2(C)OC(=N)C1(C#N)C(C#N)(C#N)C2c1ccccc1 (configuration not stated)	9	22*	35*	7	18	20*	nt	DDE Tn6 FP ctr=-3;Tn6 DDE conf=2;SIAE inh conf=10
CCn1c(=S)sc2c(=O)n(-c3ccccc3)c(=S)[nH]c21	4	-2	0	-21	6	18*	nt	DDE Tn6 FP ctr=8;Tn6 DDE conf=-15
Cc1ccc(Nc2nc(-c3ccc(F)cc3)cs2)nc1	2	-5	7	-7	1	-5	nt
COc1cccc2sc(Nc3nc4ccc(NC(C)=O)cc4s3)nc12	-3	-3	3	4	2	-15	nt
O=C(CCS(=O)(=O)c1ccccc1)Nc1cc(Cl)ccc1F	-5	2	1	nt	nt	0	nt
N=C1S/C(=C\c2ccco2)C(=O)N1c1ccc2c(c1)OCO2	1	21*	34*	17	3	-5	-1	SIAE inh conf=0
CN(C)CCNc1ncnc2c1ncn2[C@H]1CN(Cc2ccc3c(c2)OCO3)C[C@@H](CO)O1	0	-4	34*	nt	4	1	15
O=C(O)c1[nH]c2ccccc2c1C(c1cc(Br)ccc1O)c1c(C(=O)O)[nH]c2ccccc12	10	4	43*	1	9	3	47*
Cc1ccc(CN2CCN(/N=C/c3ccc(O)c(O)c3)CC2)cc1	-2	10	31*	32	6	-1	54*
CN1Cc2nnn(CC3CCCCC3)c2-c2ccccc2S1(=O)=O	-3	-5	-4	nt	nt	-4	nt
Cc1ccc(CN2CCCCC(NC(=O)c3ccc(COc4ccccc4)cc3)C2=O)cc1 (configuration not stated)	0	-6	-14	nt	nt	-2	nt
O=C(NC1CCCCN(Cc2ccc(Cl)cc2)C1=O)c1ccccc1-c1ccc(Cl)c(Cl)c1 (configuration not stated)	-1	2	3	nt	nt	-2	nt
SMILES	DDE Tn7 FP inh	SIAE primary	ABHD4 inh	HTRA1 inhibitor	TCR CD3 inh	Tn6 DDE FP	ABHD4 confirm	others
CC1=CC(=O)C=CC1=Nc1ccc(N(C)C)cc1	-7	17*	64*	nt	-5	22*	57*	DDE Tn6 FP ctr=2;Tn6 DDE conf=-2;SIAE inh conf=12
Cc1ccccc1NC(=O)N(C)[C@H]1C[C@H]2c3[nH]c4c(-c5ccc6c(c5)OCO6)cccc4c3CCN2C[C@H]1[C@H](C)O	3	4	24	nt	nt	9	nt
CC(=O)C1C(=O)c2c(cccc2[N+](=O)[O-])C1=Nc1cccc(Cl)c1 (configuration not stated)	-4	8	36*	14	8	-5	61*
COC(=O)c1ccc(S(=O)(=O)N2CCC(NC(=O)CCc3ccccc3)CC2)cc1	-3	-7	0	nt	nt	-2	nt
CCSc1nc2sc3c(c2c(=O)[nH]1)CCc1ccccc1-3	2	3	16	-14	6	5	nt
O=C1NN(c2cccc(Br)c2)C(=O)/C1=C\c1ccc(O)cc1	-7	19*	37*	-1	3	-6	41*	SIAE inh conf=4
O=C(CNc1ccc2ccccc2c1)N/N=C/c1ccccn1	-4	15	39*	nt	-2	0	12

Compound activity deposited in PubChem by The Scripps Research Institute Molecular Screening Center.
